Legend:
Assay type in all cases: functional
[1] = test system: Plasmodium cynomolgi; assay: Radio curative antimalarial activity against Plasmodium cynomolgi in rhesus monkey at 0.5 mg/kg (base/day) peroral dose; cured 1 of 1; details: route oral
[2] = test system: Mus musculus; assay: Antimalarial activity against Plasmodium berghei in mice (Mus musculus) at 640 mg/kg dose administered subcutaneously; toxic; details: route subcutaneous
In short: (§1)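 Primary mouse screen: groups of five mice infected with a lethal dose of P. berghei 3 days before drug administration. Drug given subcutaneously, routinely in sesame or peanut oil. Mean survival time compared with infected untreated controls; extension in survival time (ΔMST) taken as antimalarial activity.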

[3] = test system: Mus musculus; assay: Antimalarial activity against Plasmodium berghei in mice (Mus musculus) at 40 mg/kg dose administered subcutaneously; toxic; details: route subcutaneous; in short: as §1
[4] = test system: Mus musculus; assay: Antimalarial activity against Plasmodium berghei in mice (Mus musculus) at 20 mg/kg dose administered subcutaneously; active/3 toxic; details: route subcutaneous; in short: as §1
[5] = test system: Mus musculus; assay: Antimalarial activity against Plasmodium berghei in mice (Mus musculus) at 160 mg/kg dose administered subcutaneously; toxic; details: route subcutaneous; in short: as §1
[6] = test system: Plasmodium cynomolgi; assay: Radio curative antimalarial activity against Plasmodium cynomolgi in rhesus monkey at 0.25 mg/kg (base/day) peroral dose; cured 5 of 6; details: route oral
[7] = test system: Plasmodium cynomolgi; assay: Radio curative antimalarial activity against Plasmodium cynomolgi in rhesus monkey at 0.75 mg/kg (base/day) peroral dose; cured 3 of 3; details: route oral
[8] = test system: Mus musculus; assay: Antimalarial activity against Plasmodium berghei in mice (Mus musculus) at 20 mg/kg dose administered subcutaneously; cure and active at 1.25 mg/kg; in short: as §1
[9] = test system: Plasmodium cynomolgi; assay: Radio curative antimalarial activity against Plasmodium cynomolgi in rhesus monkey at 0.25 mg/kg (base/day) peroral dose; cured 1 of 4; details: route oral
[10] = test system: Mus musculus; assay: Antimalarial activity against Plasmodium berghei in mice (Mus musculus) at 40 mg/kg dose administered subcutaneously; cure/1 toxic; details: route subcutaneous; in short: as §1
[11] = test system: Mus musculus; assay: Antimalarial activity against Plasmodium berghei in mice (Mus musculus) at 40 mg/kg dose administered subcutaneously; active/1 toxic; details: route subcutaneous; in short: as §1
[12] = test system: Plasmodium cynomolgi; assay: Radio curative antimalarial activity against Plasmodium cynomolgi in rhesus monkey at 0.25 mg/kg (base/day) peroral dose; cured 2 of 2; details: route oral
[13] = test system: Mus musculus; assay: Antimalarial activity against Plasmodium berghei in mice (Mus musculus) at 20 mg/kg dose administered subcutaneously; active/1 toxic; details: route subcutaneous; in short: as §1
[14] = test system: Mus musculus; assay: Antimalarial activity against Plasmodium berghei in mice (Mus musculus) at 160 mg/kg dose administered subcutaneously; details: route subcutaneous; in short: as §1
[15] = test system: Mus musculus; assay: Antimalarial activity against Plasmodium berghei in mice (Mus musculus) at 40 mg/kg dose administered subcutaneously; details: route subcutaneous; in short: as §1
[16] = test system: Plasmodium cynomolgi; assay: Radio curative antimalarial activity against Plasmodium cynomolgi in rhesus monkey at 0.25 mg/kg (base/day) peroral dose; cured 0 of 3; details: route oral
[17] = test system: Plasmodium cynomolgi; assay: Radio curative antimalarial activity against Plasmodium cynomolgi in rhesus monkey at 0.75 mg/kg (base/day) peroral dose; cured 0 of 3; details: route oral
[18] = test system: Mus musculus; assay: Antimalarial activity against Plasmodium berghei in mice (Mus musculus) at 640 mg/kg dose administered subcutaneously; details: route subcutaneous; in short: as §1
[19] = test system: Mus musculus; assay: Antimalarial activity against Plasmodium berghei in mice (Mus musculus) at 40 mg/kg dose administered subcutaneously; active/3 toxic; details: route subcutaneous; in short: as §1
[20] = test system: Mus musculus; assay: Antimalarial activity against Plasmodium berghei in mice (Mus musculus) at 20 mg/kg dose administered subcutaneously; details: route subcutaneous; in short: as §1
[21] = test system: Plasmodium cynomolgi; assay: Radio curative antimalarial activity against Plasmodium cynomolgi in rhesus monkey at 0.25 mg/kg (base/day) peroral dose; cured 2 of 4; details: route oral
[22] = test system: Plasmodium cynomolgi; assay: Radio curative antimalarial activity against Plasmodium cynomolgi in rhesus monkey at 0.75 mg/kg (base/day) peroral dose;cured 3 of 5; details: route oral
[23] = test system: Plasmodium cynomolgi; assay: Radio curative antimalarial activity against Plasmodium cynomolgi in Rhesus monkey at 0.0625 mg/kg(base/day) peroral dose; Cured 0 of 2; details: route oral
[24] = test system: Plasmodium cynomolgi; assay: Radio curative antimalarial activity against Plasmodium cynomolgi in rhesus monkey at 0.75 mg/kg (base/day) peroral dose; cured 4 of 5; details: route oral
[25] = test system: Plasmodium cynomolgi; assay: Radio curative antimalarial activity against Plasmodium cynomolgi in rhesus monkey at 0.125 mg/kg(base/day) peroral dose; Cured 6 of 10; details: route oral
[26] = test system: Plasmodium cynomolgi; assay: Radio curative antimalarial activity against Plasmodium cynomolgi in rhesus monkey at 0.25 mg/kg (base/day) peroral dose; cured 4 of 4; details: route oral

COc1cc(NCCCC(C)N)c2nccc(C)c2c1OC (stereo unspecified) was tested, and the Cured animals [1] was 1, the “Delta MST” value [2] was 5 days and the number of mice died of toxicity [3] was 5 mice. For the same molecule, the “Delta MST” value [4] was 11.4 days, the “Delta MST” value [5] was 5 days and the Cured animals [6] was 5.
In the case of COc1cc(NC(C)CCCCN)c2nccc(C)c2c1OC (stereo unspecified), the “Delta MST” value [2] is reported as 5 days, the Cured animals [7] is reported as 3 and the “Delta MST” value [8] is reported as 3 days. The Cured animals [9] was 1, the “Delta MST” value [5] was 5 days and the number of mice cured [10] was 1 mice.
In the case of COc1cc(NCCCCC(C)N)c2nccc(C)c2c1OC (stereo unspecified), the “Delta MST” value [2] is reported as 5 days, the Cured animals [7] is reported as 3 and the “Delta MST” value [11] is reported as 8.7 days. For the same molecule, the Cured animals [12] was 2, the “Delta MST” value [13] was 7.5 days and the “Delta MST” value [5] was 5 days.
For CCC(CCCN)Nc1cc2c(c3c(C)ccnc13)OCO2 (stereo unspecified), the “Delta MST” value [14] was 0.5 days, the “Delta MST” value [15] was 0.5 days and the Cured animals [16] was 0. The Cured animals [17] was 0 and the “Delta MST” value [18] was 0.9 days.
COc1cc(NC(C)CCCN)c2nc(C)cc(C)c2c1OC (stereo unspecified) was tested, and the “Delta MST” value [19] was 6.3 days, the “Delta MST” value [2] was 5 days and the “Delta MST” value [20] was 4.9 days. The Cured animals [21] was 2, the Cured animals [22] was 3 and the “Delta MST” value [5] was 5 days.
CCC(CCCN)Nc1cc(OC)c(OC)c2c(C)ccnc12 (stereo unspecified) was tested, and the “Delta MST” value [15] was 0.1 days, the “Delta MST” value [2] was 5 days and the Cured animals [23] was 0. The Cured animals [24] was 4, the Cured animals [25] was 6 and the “Delta MST” value [5] was 5 days. The Cured animals [26] was 4.

Source: ChEMBL document CHEMBL1122115, “Antimalarials. 13. 5-Alkoxy analogues of 4-methylprimaquine” (1982)
